Laboratory results from ChEMBL document CHEMBL4368906 (J Med Chem, 2019).
Bridge positions count the residues as written; N and C are the ends. Square brackets hold non-standard residues; d marks the D form. Peptide text beside a SMILES is read from it. NMeW = CN[C@@H](Cc1c[nH]c2ccccc12)C(=O)O; NMeY = CN[C@@H](Cc1ccc(O)cc1)C(=O)O; NMeF = CN[C@@H](Cc1ccccc1)C(=O)O; NMeK = CN[C@@H](CCCCN)C(=O)O; NMeC = CN[C@@H](CS)C(=O)O

Key:
Urotensin-2 receptor [1] = target: T1, Urotensin-2 receptor (Homo sapiens, UniProt Q9UKP6); test: Displacement of [125I]-URP or human [125I[-urotensin-2 from human urotensin 2 receptor expressed in HEK293 or CHOK1 cells after 2 hrs by gamma-counting assay; format: cell-based
T1 sequence (Q9UKP6 whole entry): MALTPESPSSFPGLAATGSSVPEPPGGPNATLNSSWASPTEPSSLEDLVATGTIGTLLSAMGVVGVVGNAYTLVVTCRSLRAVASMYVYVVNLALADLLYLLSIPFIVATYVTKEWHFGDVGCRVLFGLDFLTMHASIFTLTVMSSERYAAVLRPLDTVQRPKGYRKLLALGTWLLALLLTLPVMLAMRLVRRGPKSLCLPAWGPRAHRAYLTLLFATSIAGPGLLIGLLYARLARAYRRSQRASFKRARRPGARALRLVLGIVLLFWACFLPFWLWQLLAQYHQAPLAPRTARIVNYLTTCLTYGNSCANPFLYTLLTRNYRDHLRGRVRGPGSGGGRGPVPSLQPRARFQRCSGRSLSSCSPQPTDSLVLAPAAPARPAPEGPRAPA

Urotensin-2 receptor [2] = target: T2, Urotensin-2 receptor (Rattus norvegicus, UniProt P49684); test: Agonist activity at urotensin 2 receptor in Sprague-Dawley rat thoracic aortic ring assessed as induction of contraction relative to KCl-induced contraction
T2 sequence (P49684 whole entry): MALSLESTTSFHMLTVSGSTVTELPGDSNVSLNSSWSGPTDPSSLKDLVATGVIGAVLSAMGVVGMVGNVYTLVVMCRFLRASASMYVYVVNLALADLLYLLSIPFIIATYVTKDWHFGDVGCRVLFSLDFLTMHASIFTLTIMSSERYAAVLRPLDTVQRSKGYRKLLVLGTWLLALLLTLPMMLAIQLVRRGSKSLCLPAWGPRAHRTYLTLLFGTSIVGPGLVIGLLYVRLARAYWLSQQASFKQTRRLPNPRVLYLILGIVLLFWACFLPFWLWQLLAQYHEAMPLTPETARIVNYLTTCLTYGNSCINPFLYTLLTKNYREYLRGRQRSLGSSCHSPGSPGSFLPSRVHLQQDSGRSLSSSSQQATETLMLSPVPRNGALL
Method in brief: (§1)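 Male Sprague-Dawley rats, 250-300 g. Aortic rings were held in a 5-mL organ bath of oxygenated Krebs-Henseleit buffer. Each vessel was first challenged with KCl, 40 mM final in the bath. Peptides were added cumulatively from 10−11 to 10−5 M. Each contraction was taken as a percentage of the KCl response, divided by the response to hU-II (10−7 M).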

[3] = target: T3, Urotensin-2 receptor (Rattus norvegicus) (UniProt P49684); test: Agonist activity at urotensin 2 receptor in Sprague-Dawley rat thoracic aortic ring assessed as induction of contraction relative to urotensin-2; method in brief: as §1
T3 sequence (whole entry): T2 sequence (P49684 whole entry)

Urotensin-2 receptor [4] = target: T1, Urotensin-2 receptor; test: Agonist activity at urotensin 2 receptor (unknown origin) expressed in HEK293 cells co-expressing Gq-polycistronic BRET biosensor assessed as induction of Gq activation measured for 5 mins by luminescence detection based BRET assay; format: cell-based
[5] = target: T3, Urotensin-2 receptor (Rattus norvegicus); test: Agonist activity at urotensin 2 receptor in Sprague-Dawley rat thoracic aortic ring assessed as induction of contraction at 10 uM relative to KCl-induced contraction; method in brief: as §1

Structure (SMILES)	Ki (Urotensin-2 receptor [1]) [nM]	EC50 (Urotensin-2 receptor [2]) [nM]	Emax [3] [%]	EC50 (Urotensin-2 receptor [4]) [nM]	Activity [5] [%]
CC(C)[C@H](NC(=O)[C@@H]1CSSC[C@H](N(C)C(=O)[C@H](CC(=O)O)NC(=O)[C@@H]2CCCN2C(=O)[C@@H](NC(=O)[C@@H](N)CCC(=O)O)[C@@H](C)O)C(=O)N[C@@H](Cc2ccccc2)C(=O)N[C@@H](Cc2c[nH]c3ccccc23)C(=O)N[C@@H](CCCCN)C(=O)N[C@@H](Cc2ccc(O)cc2)C(=O)N1)C(=O)O	49	9.77	112		
CC(C)[C@H](NC(=O)[C@@H]1CSSC[C@H](NC(=O)[C@H](C)N)C(=O)N[C@@H](Cc2ccccc2)C(=O)N[C@@H](Cc2c[nH]c3ccccc23)C(=O)N[C@@H](CCCCN)C(=O)N[C@@H](Cc2ccc(O)cc2)C(=O)N1)C(=O)O	6.31	7.76	116	2.69	
CC(C)[C@H](NC(=O)[C@@H]1CSSC[C@H](N(C)C(=O)[C@@H](N)CC(=O)O)C(=O)N[C@@H](Cc2ccccc2)C(=O)N[C@@H](Cc2c[nH]c3ccccc23)C(=O)N[C@@H](CCCCN)C(=O)N[C@@H](Cc2ccc(O)cc2)C(=O)N1)C(=O)O (H-D[NMeC]FWKYCV-OH; disulfide 2-7)	2.95	4.47	101		
CC(C)[C@H](NC(=O)[C@@H]1CSSC[C@H](NC(=O)[C@H](C)N)C(=O)N(C)[C@@H](Cc2ccccc2)C(=O)N[C@@H](Cc2c[nH]c3ccccc23)C(=O)N[C@@H](CCCCN)C(=O)N[C@@H](Cc2ccc(O)cc2)C(=O)N1)C(=O)O	245			105	51
CC(C)[C@H](NC(=O)[C@@H]1CSSC[C@H](NC(=O)[C@H](CC(=O)O)NC(=O)[C@@H]2CCCN2C(=O)[C@@H](NC(=O)[C@@H](N)CCC(=O)O)[C@@H](C)O)C(=O)N[C@@H](Cc2ccccc2)C(=O)N[C@@H](Cc2c[nH]c3ccccc23)C(=O)N[C@@H](CCCCN)C(=O)N[C@@H](Cc2ccc(O)cc2)C(=O)N1)C(=O)O [UROTENSIN-II]		3.02			
CC(C)[C@H](NC(=O)[C@@H]1CSSC[C@H](NC(=O)[C@H](CC(=O)O)NC(=O)[C@@H]2CCCN2C(=O)[C@@H](NC(=O)[C@@H](N)CCC(=O)O)[C@@H](C)O)C(=O)N[C@@H](Cc2ccccc2)C(=O)N[C@@H](Cc2c[nH]c3ccccc23)C(=O)N[C@@H](CCCCN)C(=O)N[C@@H](Cc2ccc(O)cc2)C(=O)N1C)C(=O)O	22.9	24.5	105	2.69	
CC(C)[C@H](NC(=O)[C@@H]1CSSC[C@H](N(C)C(=O)[C@H](C)N)C(=O)N[C@@H](Cc2ccccc2)C(=O)N[C@@H](Cc2c[nH]c3ccccc23)C(=O)N[C@@H](CCCCN)C(=O)N[C@@H](Cc2ccc(O)cc2)C(=O)N1)C(=O)O	1.74	4.9	110		
CC(C)[C@H](NC(=O)[C@@H]1CSSC[C@H](NC(=O)[C@H](CC(=O)O)NC(=O)[C@@H]2CCCN2C(=O)[C@@H](NC(=O)[C@@H](N)CCC(=O)O)[C@@H](C)O)C(=O)N[C@@H](Cc2ccccc2)C(=O)N[C@@H](Cc2c[nH]c3ccccc23)C(=O)N(C)[C@@H](CCCCN)C(=O)N[C@@H](Cc2ccc(O)cc2)C(=O)N1)C(=O)O	2090				72
CC(C)[C@H](NC(=O)[C@@H]1CSSC[C@H](NC(=O)[C@H](CC(=O)O)NC(=O)[C@@H]2CCCN2C(=O)[C@@H](NC(=O)[C@@H](N)CCC(=O)O)[C@@H](C)O)C(=O)N(C)[C@@H](Cc2ccccc2)C(=O)N[C@@H](Cc2c[nH]c3ccccc23)C(=O)N[C@@H](CCCCN)C(=O)N[C@@H](Cc2ccc(O)cc2)C(=O)N1)C(=O)O	813	200	96	22.4	
CC(C)[C@H](NC(=O)[C@@H]1CSSC[C@H](NC(=O)[C@H](C)N)C(=O)N[C@@H](Cc2ccccc2)C(=O)N[C@@H](Cc2c[nH]c3ccccc23)C(=O)N[C@@H](CCCCN)C(=O)N(C)[C@@H](Cc2ccc(O)cc2)C(=O)N1)C(=O)O	5370				16
CC(C)[C@H](NC(=O)[C@@H]1CSSC[C@H](NC(=O)[C@H](CC(=O)O)NC(=O)[C@@H]2CCCN2C(=O)[C@@H](NC(=O)[C@@H](N)CCC(=O)O)[C@@H](C)O)C(=O)N[C@@H](Cc2ccccc2)C(=O)N[C@@H](Cc2c[nH]c3ccccc23)C(=O)N[C@@H](CCCCN)C(=O)N(C)[C@@H](Cc2ccc(O)cc2)C(=O)N1)C(=O)O	2140				71
CC(C)[C@H](NC(=O)[C@@H]1CSSC[C@H](NC(=O)[C@H](CC(=O)O)NC(=O)[C@@H]2CCCN2C(=O)[C@@H](NC(=O)[C@@H](N)CCC(=O)O)[C@@H](C)O)C(=O)N[C@@H](Cc2ccccc2)C(=O)N(C)[C@@H](Cc2c[nH]c3ccccc23)C(=O)N[C@@H](CCCCN)C(=O)N[C@@H](Cc2ccc(O)cc2)C(=O)N1)C(=O)O	20.4	5.75	97	5.62	

Further lines, results first:

Ki (Urotensin-2 receptor [1]) [nM]	EC50 (Urotensin-2 receptor [2]) [nM]	Emax [3] [%]	EC50 (Urotensin-2 receptor [4]) [nM]	Activity [5] [%]	Structure (SMILES)
1.74	3.39	105	3.63		CC(C)[C@H](NC(=O)[C@@H]1CSSC[C@H](NC(=O)[C@@H](N)CC(=O)O)C(=O)N[C@@H](Cc2ccccc2)C(=O)N(C)[C@@H](Cc2c[nH]c3ccccc23)C(=O)N[C@@H](CCCCN)C(=O)N[C@@H](Cc2ccc(O)cc2)C(=O)N1)C(=O)O (H-DCF[NMeW]KYCV-OH; disulfide 2-7)
3.55	5.25	95	4.68		CC(C)[C@H](NC(=O)[C@@H]1CSSC[C@H](NC(=O)[C@@H](N)CC(=O)O)C(=O)N[C@@H](Cc2ccccc2)C(=O)N[C@@H](Cc2c[nH]c3ccccc23)C(=O)N[C@@H](CCCCN)C(=O)N[C@@H](Cc2ccc(O)cc2)C(=O)N1C)C(=O)O (H-DCFWKY[NMeC]V-OH; disulfide 2-7)
4.57	5.25		1.86		CC(C)[C@H](NC(=O)[C@@H]1CSSC[C@H](NC(=O)[C@@H](N)CC(=O)O)C(=O)N[C@@H](Cc2ccccc2)C(=O)N[C@@H](Cc2c[nH]c3ccccc23)C(=O)N[C@@H](CCCCN)C(=O)N[C@@H](Cc2ccc(O)cc2)C(=O)N1)C(=O)O (H-DCFWKYCV-OH; disulfide 2-7)
1510				22	CC(C)[C@H](NC(=O)[C@@H]1CSSC[C@H](NC(=O)[C@H](C)N)C(=O)N[C@@H](Cc2ccccc2)C(=O)N[C@@H](Cc2c[nH]c3ccccc23)C(=O)N(C)[C@@H](CCCCN)C(=O)N[C@@H](Cc2ccc(O)cc2)C(=O)N1)C(=O)O
229	537	98	18.6		CC(C)[C@H](NC(=O)[C@@H]1CSSC[C@H](NC(=O)[C@@H](N)CC(=O)O)C(=O)N(C)[C@@H](Cc2ccccc2)C(=O)N[C@@H](Cc2c[nH]c3ccccc23)C(=O)N[C@@H](CCCCN)C(=O)N[C@@H](Cc2ccc(O)cc2)C(=O)N1)C(=O)O (H-DC[NMeF]WKYCV-OH; disulfide 2-7)
> 10000				44	CC(C)[C@H](NC(=O)[C@@H]1CSSC[C@H](NC(=O)[C@@H](N)CC(=O)O)C(=O)N[C@@H](Cc2ccccc2)C(=O)N[C@@H](Cc2c[nH]c3ccccc23)C(=O)N[C@@H](CCCCN)C(=O)N(C)[C@@H](Cc2ccc(O)cc2)C(=O)N1)C(=O)O (H-DCFWK[NMeY]CV-OH; disulfide 2-7)
> 10000				42	CC(C)[C@H](NC(=O)[C@@H]1CSSC[C@H](NC(=O)[C@@H](N)CC(=O)O)C(=O)N[C@@H](Cc2ccccc2)C(=O)N[C@@H](Cc2c[nH]c3ccccc23)C(=O)N(C)[C@@H](CCCCN)C(=O)N[C@@H](Cc2ccc(O)cc2)C(=O)N1)C(=O)O (H-DCFW[NMeK]YCV-OH; disulfide 2-7)
2.19	83.2	35	13.8		CC(C)[C@H](NC(=O)[C@@H]1CSSC[C@H](NC(=O)[C@H](C)N)C(=O)N[C@@H](Cc2ccccc2)C(=O)N(C)[C@@H](Cc2c[nH]c3ccccc23)C(=O)N[C@@H](CCCCN)C(=O)N[C@@H](Cc2ccc(O)cc2)C(=O)N1)C(=O)O
3.55	9.55	44	5.25		CC(C)[C@H](NC(=O)[C@@H]1CSSC[C@H](NC(=O)[C@H](C)N)C(=O)N[C@@H](Cc2ccccc2)C(=O)N[C@@H](Cc2c[nH]c3ccccc23)C(=O)N[C@@H](CCCCN)C(=O)N[C@@H](Cc2ccc(O)cc2)C(=O)N1C)C(=O)O
